According to ChEMBL document CHEMBL3865799, “Synthesis of a series of novel dihydroartemisinin monomers and dimers containing chalcone as a linker and their anticancer activity” (Eur J Med Chem, 2016):

Columns and labels:
Vero [1] = test: Selectivity index, ratio of IC50 for African green monkey Vero cells to IC50 for human MIAPaCa2 cells; assay type: functional
Procedure, shortened: (§1)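 Suspension cells were seeded at 1.5 × 10^4 per well and adherent lines at 70–75% confluence, then exposed to a range of concentrations. MTT was added 3 h before the end, formazan dissolved in DMSO, and OD read at 570 nm (reference 620 nm). Growth inhibition was taken relative to untreated cells. IC50 came from the MTT data; SI = IC50 in Vero cells / IC50 in the tumour line.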

[2] = Cytotoxicity against human HL60 cells assessed as cell growth inhibition at 0.5 uM after 48 hrs by MTT assay; assay type: functional; conditions: HL-60, 48 h, read-out: GI
Procedure, shortened: (§2)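 HL-60 suspension cells, 1.5 × 10^4 per well, grown at 37 °C in 5% CO2 with 10% FCS. Treated 48 h with compound in DMSO (vehicle <0.2% v/v). MTT added 3 h before the end. Formazan dissolved in DMSO and read at 570 nm (reference 620 nm). % growth inhibition computed against untreated cells; IC50 taken from the concentration series.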

[3] = Cytotoxicity against human HL60 cells assessed as cell growth inhibition at 50 uM after 48 hrs by MTT assay; assay type: functional; conditions: HL-60, 48 h, read-out: GI; procedure, shortened: as §2
[4] = Cell cycle arrest in human HL60 cells assessed as accumulation at G1 phase at 0.5 uM after 24 hrs by propidium iodide-DNA fluorescence based FACS analysis (reference value: 46 %); assay type: functional; conditions: HL-60
Procedure, shortened: (§3)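 HL-60 cells seeded at 0.5 × 10^6 cells/ml, exposed 24 h to compound (DMSO vehicle, <0.2% v/v). Pelleted at 400×g, PBS-washed, fixed in 70% ethanol at 4 °C overnight. RNase A treatment at 37 °C for 1.30 h, then propidium iodide staining for 20 min. Flow cytometry on 10,000 events, FL2-A vs FL2-W; subG0 (apoptotic) and phase populations gated.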

[5] = Cytotoxicity against human HepG2 cells assessed as cell growth inhibition at 30 uM after 48 hrs by MTT assay; assay type: functional; conditions: HepG2, 48 h, read-out: GI
Procedure, shortened: (§4)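 Adherent lines at 70–75% confluence, grown at 37 °C in 5% CO2 with 10% FCS. Exposed 48 h to compound in DMSO (vehicle <0.2% v/v). MTT dye added 3 h before termination; formazan dissolved in DMSO, OD 570 nm with 620 nm reference. Growth inhibition expressed as % of untreated; IC50 taken from the dose series.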

[6] = Selectivity index, ratio of IC50 for African green monkey Vero cells to IC50 for human LS180 cells; assay type: functional; procedure, shortened: as §1
[7] = Cytotoxicity against human HL60 cells assessed as cell growth inhibition at 10 uM after 48 hrs by MTT assay; assay type: functional; conditions: HL-60, 48 h, read-out: GI; procedure, shortened: as §2
[8] = Cytotoxicity against human HepG2 cells assessed as cell growth inhibition after 48 hrs by MTT assay; assay type: functional, cell-based; conditions: HepG2, 48 h; procedure, shortened: as §4
[9] = Cytotoxicity against human MIAPaCa2 cells assessed as cell growth inhibition at 50 uM after 48 hrs by MTT assay; assay type: functional; conditions: MIA PaCa-2, 48 h, read-out: GI; procedure, shortened: as §4
[10] = Cytotoxicity against human HL60 cells assessed as cell growth inhibition at 30 uM after 48 hrs by MTT assay; assay type: functional; conditions: HL-60, 48 h, read-out: GI; procedure, shortened: as §2
[11] = Cytotoxicity against human HepG2 cells assessed as cell growth inhibition at 50 uM after 48 hrs by MTT assay; assay type: functional; conditions: HepG2, 48 h, read-out: GI; procedure, shortened: as §4
[12] = Cell cycle arrest in human HL60 cells assessed as accumulation at G1 phase at 1 uM after 24 hrs by propidium iodide-DNA fluorescence based FACS analysis (reference value: 46 %); assay type: functional; conditions: HL-60; procedure, shortened: as §3
[13] = Cell cycle arrest in human HL60 cells assessed as accumulation at G2 phase at 1 uM after 24 hrs by propidium iodide-DNA fluorescence based FACS analysis (reference value: 1 %); assay type: functional; conditions: HL-60; procedure, shortened: as §3
[14] = Cytotoxicity against human PC3 cells assessed as cell growth inhibition after 48 hrs by MTT assay; assay type: functional, cell-based; conditions: PC-3, 48 h
Procedure, shortened: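 Exposed 48 h to compound in DMSO (vehicle <0.2% v/v). MTT dye added 3 h before termination; formazan dissolved in DMSO, OD 570 nm with 620 nm reference. Growth inhibition expressed as % of untreated; IC50 taken from the dose series.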

[15] = Cell cycle arrest in human HL60 cells assessed as accumulation at subG0 phase at 0.2 uM after 24 hrs by propidium iodide-DNA fluorescence based FACS analysis (reference value: 5 %); assay type: functional; conditions: HL-60; procedure, shortened: as §3
[16] = Cell cycle arrest in human HL60 cells assessed as accumulation at G2 phase at 0.2 uM after 24 hrs by propidium iodide-DNA fluorescence based FACS analysis (reference value: 1 %); assay type: functional; conditions: HL-60; procedure, shortened: as §3
HL-60 [17] = test: Induction of apoptosis in human HL60 cells assessed as loss of mitochondrial membrane potential at 0.2 uM after 24 hrs by Rh123 dye-based FACS analysis (reference value: 5%); assay type: functional
[18] = Cell cycle arrest in human HL60 cells assessed as accumulation at S phase at 0.5 uM after 24 hrs by propidium iodide-DNA fluorescence based FACS analysis (reference value: 53 %); assay type: functional; conditions: HL-60; procedure, shortened: as §3
[19] = Cytotoxicity against human LS180 cells assessed as cell growth inhibition at 30 uM after 48 hrs by MTT assay; assay type: functional; conditions: LS180, 48 h, read-out: GI; procedure, shortened: as §4
[20] = Cell cycle arrest in human HL60 cells assessed as accumulation at S phase at 5 uM after 24 hrs by propidium iodide-DNA fluorescence based FACS analysis (reference value: 53 %); assay type: functional; conditions: HL-60; procedure, shortened: as §3
[21] = Cell cycle arrest in human HL60 cells assessed as accumulation at S phase at 1 uM after 24 hrs by propidium iodide-DNA fluorescence based FACS analysis (reference value: 53 %); assay type: functional; conditions: HL-60; procedure, shortened: as §3
[22] = Cytotoxicity against human LS180 cells assessed as cell growth inhibition after 48 hrs by MTT assay; assay type: functional, cell-based; conditions: LS180, 48 h; procedure, shortened: as §4
[23] = Cytotoxicity against human HL60 cells assessed as cell growth inhibition after 48 hrs by MTT assay; assay type: functional, cell-based; conditions: HL-60, 48 h; procedure, shortened: as §2
[24] = Cell cycle arrest in human HL60 cells assessed as accumulation at G2 phase at 0.5 uM after 24 hrs by propidium iodide-DNA fluorescence based FACS analysis (reference value: 1 %); assay type: functional; conditions: HL-60; procedure, shortened: as §3
[25] = Cell cycle arrest in human HL60 cells assessed as accumulation at G1 phase at 0.2 uM after 24 hrs by propidium iodide-DNA fluorescence based FACS analysis (reference value: 46 %); assay type: functional; conditions: HL-60; procedure, shortened: as §3
[26] = Cell cycle arrest in human HL60 cells assessed as accumulation at subG0 phase at 0.5 uM after 24 hrs by propidium iodide-DNA fluorescence based FACS analysis (reference value: 5 %); assay type: functional; conditions: HL-60; procedure, shortened: as §3
HL-60 [27] = test: Induction of apoptosis in human HL60 cells assessed as loss of mitochondrial membrane potential at 1 uM after 24 hrs by Rh123 dye-based FACS analysis (reference value: 5%); assay type: functional
[28] = Cytotoxicity against human PC3 cells assessed as cell growth inhibition at 50 uM after 48 hrs by MTT assay; assay type: functional; conditions: PC-3, 48 h, read-out: GI; procedure, shortened: as §4
[29] = Cell cycle arrest in human HL60 cells assessed as accumulation at G1 phase at 5 uM after 24 hrs by propidium iodide-DNA fluorescence based FACS analysis (reference value: 46 %); assay type: functional; conditions: HL-60; procedure, shortened: as §3
Vero [30] = test: Selectivity index, ratio of IC50 for African green monkey Vero cells to IC50 for human HL60 cells; assay type: functional; procedure, shortened: as §1

SMILES	Ratio IC50 (Vero [1])	inhibition of growth at 0.5 µM [2]	inhibition of growth at 50 µM [3]	Activity [4]	inhibition of growth at 30 µM [5]	Ratio IC50 [6]	inhibition of growth at 10 µM [7]	IC50 [8]	inhibition of growth at 50 µM [9]	inhibition of growth at 30 µM [10]	inhibition of growth at 50 µM [11]	Activity [12]	Activity [13]	IC50 [14]	Activity [15]	Activity [16]	Activity (HL-60 [17])	Activity [18]	inhibition of growth at 30 µM [19]	Activity [20]	further results
C[C@H]1[C@@H](OCCOc2cccc(C(=O)/C=C/c3ccc(O)cc3)c2)O[C@@H]2O[C@@]3(C)CC[C@H]4[C@H](C)CC[C@@H]1[C@@]24OO3	32	52.9%	94.8%	54%	37.8 to 77.4%	>200	88.7%	15 µM	88.6%	93.3%	33.2 to 64.5%	52%	19%	18 µM	4%	6%	7%	38%	25.2%	20%	Activity [21]: 29%; IC50 [22]: > 50 µM; IC50 [23]: 0.4 µM; Activity [24]: 8%; Activity [25]: 49%; Activity [26]: 9%; Activity (HL-60 [27]): 50%; inhibition of growth at 50 µM [28]: 87.9%; Activity [29]: 64%; Ratio IC50 (Vero [30]): 180
C[C@H]1[C@@H](O)O[C@@H]2O[C@@]3(C)CC[C@H]4[C@H](C)CC[C@@H]1[C@@]24OO3 [ARTENIMOL]	12	36%	93%	58%	36%	19	63%	29 µM	71%	91%	39%	62%	4%	> 100 µM	6%	2%	8%	37%	32%	20%	Activity [21]: 34%; IC50 [22]: 32 µM; IC50 [23]: 2 µM; Activity [24]: 5%; Activity [25]: 49%; Activity [26]: 8%; Activity (HL-60 [27]): 32%; inhibition of growth at 50 µM [28]: 43%; Activity [29]: 75%; Ratio IC50 (Vero [30]): 63
C[C@H]1[C@@H](OCCOc2ccc(/C=C/C(=O)c3ccc(O)cc3)cc2)O[C@@H]2O[C@@]3(C)CC[C@H]4[C@H](C)CC[C@@H]1[C@@]24OO3	88	58.2%	93.6%	59%	68.3 to 86.8%	96	88.4%	7 µM	88.8%	90.1%	55.2 to 82.3%	14%	16%	14 µM	4%	5%	9%	32%	55.2%	35%	Activity [21]: 70%; IC50 [22]: 24 µM; IC50 [23]: 0.3 µM; Activity [24]: 9%; Activity [25]: 49%; Activity [26]: 28%; Activity (HL-60 [27]): 53%; inhibition of growth at 50 µM [28]: 88.9%; Activity [29]: 55%; Ratio IC50 (Vero [30]): 240
